Test results taken from ChEMBL document CHEMBL1122032, “Dopaminergic activity of substituted 6-chloro-1-phenyl-2,3,4,5-tetrahydro-1H-3-benzazepines” (J Med Chem, 1982).
Active and inactive are the calls of the source. The calls are words filed in the database; no cut-off is given here.

Tests used:
[1] = species: Canis familiaris; experiment: Renal vascular resistance was calculated as the ratio of the mean arterial blood pressure / mean renal blood flow; I=Inactive; format: functional, organism-based; settings: Canis lupus familiaris
[2] = species: Canis familiaris; experiment: Renal blood flow was measured in dogs; I=Inactive; format: functional, organism-based; settings: Canis lupus familiaris; Kidney
[3] = test system: Rattus norvegicus; experiment: Central dopaminergic activity for minimum concentration which produced 500 rotations at the dose of 2.0 mg/kg (i.p.) in 2 h; format: functional; settings: route intraperitoneal
How it was run: (§1)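 Rats with substantia nigra lesions scored for contralateral rotation after intraperitoneal dosing (routine), oral dosing for selected compounds, or intracaudal administration for intrinsic activity. RD500 and RD1000 are the minimum doses giving 500 and 1000 turns, respectively, in 2 h.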

[4] = test system: Rattus norvegicus; experiment: Central dopaminergic activity against contralateral rotation(1000) in lesioned rats at the dose of 6.0 mg/kg (p.o.) in 2 h; format: functional; settings: route oral
How it was run: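 Oral dosing in rats with substantia nigra lesions, scoring contralateral rotations. RD1000 is the minimum dose producing 1000 turns in 2 h.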

[5] = species: Canis familiaris; experiment: Renal blood flow was measured in dogs; Significant activity; format: functional, organism-based; settings: Canis lupus familiaris; Kidney
[6] = test system: Rattus norvegicus; experiment: Central dopaminergic activity for minimum concentration which produced 500 rotations(ip); format: functional; how it was run: as §1
[7] = Selectivity ratio of Compound as ratio of ED15 relative to iliac vascular resistance(IVR) ED30; format: functional
How it was run: (§2)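 Secondary renal screen in anesthetized dogs: cumulative dose-response by infusing drug at progressively increasing rates, 5 min per dose level. RVR ED15 is the average minimum cumulative dose lowering RVR by 15%; maximum effect is the average maximum % fall in RVR. Selectivity ratios are separations between RVR ED15 and doses giving 30% change in iliac vascular resistance, 20% in MABP, 20% in HR.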

[8] = species: Canis familiaris; experiment: Compound was evaluated for average maximum percent decrease in renal vascular resistance in dogs; format: functional, Canis lupus familiaris; how it was run: as §2
[9] = species: Canis familiaris; experiment: Renal blood flow was measured in dogs; Highly significant activity; format: functional, organism-based; settings: Canis lupus familiaris; Kidney
[10] = Selectivity ratio of compound as ratio of ED15 relative to mean arterial blood pressure(MABP) ED20; format: functional; how it was run: as §2
[11] = test system: Canis familiaris; experiment: Compound was evaluated for determining renal vascular resistance(iv) in dogs; format: functional, Canis lupus familiaris; how it was run: as §2
[12] = test system: Rattus norvegicus; experiment: Central dopaminergic activity for minimum concentration which produced 500 rotations at the dose of 10 mg/kg (i.p.) in 2 h; I=Inactive; format: functional, organism-based; design: dose 10 mg/kg; how it was run: as §1
[13] = species: Rattus norvegicus; experiment: Central dopaminergic activity against contralateral rotation(500) in lesioned rats; format: functional; how it was run: as §1
[14] = species: Canis familiaris; experiment: Renal vascular resistance was calculated as the ratio of the mean arterial blood pressure / mean renal blood flow; Highly significant activity; format: functional, organism-based; settings: Canis lupus familiaris
[15] = Selectivity ratio of compound as ED15 relative to heart rate(HR) ED20; format: functional; how it was run: as §2
[16] = test system: Rattus norvegicus; experiment: Central dopaminergic activity for minimum concentration which produced 500 rotations(ip) in 2 h; format: functional; how it was run: as §1
[17] = species: Rattus norvegicus; experiment: Adenylase cyclase activity in rat striatal membranes; format: functional, organism-based, Membrane; settings: Striatum
[18] = species: Rattus norvegicus; experiment: Central dopaminergic activity against contralateral rotation(500) in lesioned rats(ic); format: functional; how it was run: as §1

Br.CN1CCc2c(cc(O)c(O)c2Cl)C(c2cccc(C(F)(F)F)c2)C1 (stereo unspecified)
RVR [1]: inactive | RBF [2]: inactive | RD500 [3]: 594 turns/2 h | RD1000 [4]: 296 turns/2 h

Cl.Oc1cc2c(c(Cl)c1O)CCN(Cc1ccc(C(F)(F)F)cc1)CC2c1ccccc1 (stereo unspecified)
RVR [1]: inactive | RBF [5]: Significant activity | RD500 [6]: 455 turns/2 h

CS(=O)(=O)O.Oc1ccc(C2CNCCc3c2cc(O)c(O)c3Cl)cc1 (stereo unspecified) [FENOLDOPAM MESYLATE]
Ratio [7]: > 6070 | Decrease RVR [8]: 59% | RBF [9]: Highly significant activity | Ratio [10]: >6072 | RVR ED15 [11]: 0.0003 mg/kg | RD500 [12]: inactive | RD500 [13]: 0.5 ug rat-1 | RVR [14]: Significant activity | Ratio [15]: >6072

CN1CCc2c(cc(O)c(O)c2Cl)C(c2ccccc2)C1.Cl (stereo unspecified)
RBF [5]: Significant activity | RD500 [16]: 0.03 mg/kg | RVR [14]: Significant activity | EC50 [17]: 600 nM | RD500 [18]: 0.32 ug rat-1
